{"data": "Measurements pooled from the literature", "note": "Each line is one published result; the experiments were not run side by side."}
{"SMILES": "O=S(=O)(c1ccc(-c2ccc3nccc(Nc4ccncn4)c3c2)cc1)N1CCOCC1", "system": "female BALB/c mouse, plasma", "conditions": "intraperitoneal, 10 mg/kg, 4.8 min", "quantity": "concentration", "result": "2340 ng/mL"}
{"SMILES": "c1ccc(-c2nc(N3CCC(c4ccccn4)C3)c3ccccc3n2)nc1 (stereo not drawn)", "system": "female BALB/c mouse, plasma", "conditions": "oral, 50 mg/kg, 15 min", "quantity": "concentration", "result": "2130 ng/mL"}
{"SMILES": "CC(C)(C)c1ccc(O)c(CN(Cc2cc(C(C)(C)C)ccc2O)C2CCC(NC(N)=O)CC2)c1 (stereo not drawn)", "system": "male C57BL/6 mouse, plasma", "conditions": "intraperitoneal, 10 mg/kg, single dose", "quantity": "half-life", "result": "2.49 h"}
{"SMILES": "c1cnc2ccc(Nc3nc(NC4CC4)c4nc[nH]c4n3)cc2c1", "system": "human, plasma", "conditions": "oral, 800 mg/m², patients", "quantity": "MRT(0-t)", "result": "9.6 h"}
{"SMILES": "O=C1NN=C(N=Cc2ccc(O)c(O)c2)C1=NNn1c(-c2ccccc2)nc2ccccc2c1=O", "quantity": "logP", "result": 3.38}
{"SMILES": "Nc1ccc(-c2ccc3ncc(-c4noc(C(F)(F)F)n4)cc3c2)cc1", "assay": "metabolic stability", "system": "beagle dog, liver microsomes", "conditions": "1 µM", "quantity": "scaled CLint", "result": "115 mL/min/kg"}
{"SMILES": "Cn1cnc2c(F)c(Nc3ccc(Br)cc3Cl)c(C(=O)NOCCO)cc21", "system": "nude mouse, liver", "conditions": "oral, 10 mg/kg, single dose, tumour-bearing", "quantity": "half-life", "result": "2.7 h"}
{"SMILES": "COc1cc(/C=C/c2ccccc2)cc(OC)c1", "assay": "HPLC", "quantity": "chromatographic logP", "result": "> 3.14"}
{"SMILES": "N#CN1C[C@H](n2nc(-c3ccc(Oc4ccc(Cl)cn4)cc3)c(C(N)=O)c2N)CCC12CC2", "system": "human, plasma", "conditions": "oral, 600 mg, fasted", "quantity": "MRT", "result": "31.6 h"}
{"SMILES": "CS(=O)(=O)CCC#N", "system": "human, plasma", "conditions": "oral, 100 mg, single dose, fasted", "quantity": "MRT", "result": "30.5 h"}
{"SMILES": "O=C1NN=C(N=Cc2ccc(O)cc2O)C1=NNn1c(-c2ccccc2)nc2ccccc2c1=O", "quantity": "logP", "result": 3.38}
{"SMILES": "CCc1ccc(Cc2cc([C@@H]3O[C@H](CO)[C@@H](O)[C@H](O)[C@H]3O)cc3c2CCC3)cc1", "system": "male C57BL/6 mouse, plasma", "conditions": "oral, 0.3 mg/kg", "quantity": "half-life", "result": "3.1 h"}
{"SMILES": "CC(C)CN(C[C@@H](O)[C@H](Cc1ccccc1)NC(=O)O[C@H]1CO[C@H]2OCC[C@H]21)S(=O)(=O)c1ccc(N)cc1", "system": "BALB/c mouse, plasma", "conditions": "intravenous, 25 mg/kg, 6 h", "quantity": "concentration", "result": "119 ng/mL"}
{"SMILES": "CC(C)(O)c1ccccc1-c1ccc2[nH]c(/C=C/c3ccc(C(F)(F)F)cc3)nc2c1", "system": "male human, plasma", "conditions": "oral, 2 mg, single dose, fasted, healthy volunteers", "quantity": "MRT", "result": "77.2 h"}
{"SMILES": "COc1cc(/C=C/c2ccc(O)cc2)cc(OC)c1", "assay": "HPLC", "quantity": "chromatographic logP", "result": "> 3.14"}
{"SMILES": "O=C(O)C1CCN(c2ncc(-c3ccc4c(c3)OCCCO4)s2)CC1", "system": "male Swiss mouse, plasma", "conditions": "oral, 30 mg/kg, 30 min, single dose", "quantity": "concentration", "result": "14800 ng/mL"}
{"SMILES": "COc1cccc(/C=C/c2ccc(O)cc2)c1", "assay": "HPLC", "quantity": "chromatographic logP", "result": "> 3.14"}
{"SMILES": "CC(C)(Nc1nc(-c2ccccn2)nc2ccccc12)c1ccccn1", "system": "female BALB/c mouse, plasma", "conditions": "intravenous, 1 mg/kg, 8 h", "quantity": "concentration", "result": "6 ng/mL"}
{"SMILES": "O=c1nc(N2CCN(CC3CCCCC3)CC2)sc2c([N+](=O)[O-])cc(C(F)(F)F)cc12", "system": "CD-1 mouse, lung", "conditions": "intravenous, 10 mg/kg, 24 h", "quantity": "concentration", "result": "15 ng/mL"}
{"SMILES": "CC(C)Oc1cccc(-c2cnc(N3CCC(C(N)=O)CC3)s2)c1", "system": "male Swiss mouse, plasma", "conditions": "oral, 30 mg/kg, 15 min, single dose", "quantity": "concentration", "result": "416 ng/mL"}
{"SMILES": "CC[C@H](C)[C@@H]1NC(=O)[C@@](C)(NC(=O)[C@H](CCCNC(=N)N)NC(=O)[C@H](CC(C)C)NC(=O)[C@@H](NC(=O)[C@H](CCC(N)=O)NC(=O)[C@H](CC(C)C)NC(C)=O)[C@@H](C)O)CCCC=CCCC[C@@](C)(C(=O)N[C@@H](CC(C)C)C(=O)N[C@@H](Cc2ccc3ccccc3c2)C(N)=O)NC(=O)[C@H](CCCNC(=N)N)NC(=O)[C@H](CCC(N)=O)NC1=O", "system": "male BALB/c mouse, plasma", "conditions": "intraperitoneal, 5 mg/kg", "quantity": "half-life", "result": "3.09 h"}
